According to ChEMBL document CHEMBL5038602, “Potent Lys Patch-Containing Stapled Peptides Targeting PCSK9” (J Med Chem, 2021):
pEC50, pKd: −log10 of the molar value. Positions of bridges follow the written chain, without caps; N, C: chain ends. Residues, ends and D or L forms follow the SMILES beside them.

How the values were obtained:
[1] = target: Proprotein convertase subtilisin/kexin type 9 (Homo sapiens, UniProt Q8NBP7); assay: Binding affinity to human PCSK9 by surface plasmon resonance
Summary of the method: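 Recombinant human His-tagged PCSK9 (Gln31–Gln692, HEK293-expressed) at 14 µg/mL amine-coupled onto Ni-NTA chip, ~1000–4000 RU. Buffer 25 mM Tris-HCl, 5 mM CaCl2, 100 mM NaCl, 0.01% P20, pH 7.5, 5% DMSO in running buffer. 25°C. Double-referenced sensorgrams; KD from steady-state equilibrium responses fit to a 4-parameter model, or kinetics fit 1:1.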

[2] = Reversal of LDL uptake in human HepG2 cells at 10 uM for 2 hrs preincubation with PCSK9 followed by LDL addition and measured after 4 hrs by fluorimetry method relative to control; type: functional; settings: time 6 hrs
Summary of the method: (§1)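 HepG2 cells seeded 40000/well, serum-starved 24 h in DMEM with 5% LPDS. Human His-PCSK9 (20–50 nM) preincubated 30–60 min at room temperature ± compounds (10 µM to 0.0001 µM, 0.1% DMSO). Cells then exposed 2 h at 37°C. LDL-BODIPY added to 10 µg/mL final for 4 h. Fluorescence read at ex 480/em 520 nm. Expressed as % maximal LDL-BODIPY incorporation; EC50 by non-linear fit.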

[3] = Reversal of LDL uptake in human HepG2 cells for 2 hrs preincubation with PCSK9 followed by LDL addition and measured after 4 hrs by fluorimetry method relative to control; type: functional, cell-based; summary of the method: as §1
[4] = Effect on mast cell degranulation in human LAD2 cells assessed as CCL3 release measured after 2 hrs by Luminex bead based assay; type: functional; settings: for pEC50: Homo sapiens, LAD2, 2 h; for Emax: time 2 hrs
Summary of the method: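 LAD2 human mast cells in StemPro 34 medium, 0.2×10^6 cells/well. Supernatant CCL3 quantified by Luminex magnetic bead kit.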

HepG2 = assay: Cytotoxicity against human HepG2 cells assessed as reduction in cell viability at 0.4 to 10 uM for 48 hrs by SRB assay; type: toxicity, cell-based; settings: hepg2, 48 h, dose 0.4-10 µM
Summary of the method: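 HepG2 cells seeded 2000/well 24 h before treatment. Compounds at 0.4, 1.1, 3.3 and 10 µM in DMEM, 48 h at 37°C. SRB staining 30 min at 37°C, dye dissolved in 10 mM Tris base, absorbance at 560 nm. Triplicate wells averaged and normalized to untreated cells.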

Sequence of Proprotein convertase subtilisin/kexin type 9 (Q8NBP7 31-152 limits assumed): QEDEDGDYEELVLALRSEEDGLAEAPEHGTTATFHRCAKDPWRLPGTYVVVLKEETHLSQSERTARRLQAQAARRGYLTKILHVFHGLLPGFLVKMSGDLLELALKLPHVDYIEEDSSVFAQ
Sequence of Proprotein convertase subtilisin/kexin type 9 (Q8NBP7 153-692 limits assumed): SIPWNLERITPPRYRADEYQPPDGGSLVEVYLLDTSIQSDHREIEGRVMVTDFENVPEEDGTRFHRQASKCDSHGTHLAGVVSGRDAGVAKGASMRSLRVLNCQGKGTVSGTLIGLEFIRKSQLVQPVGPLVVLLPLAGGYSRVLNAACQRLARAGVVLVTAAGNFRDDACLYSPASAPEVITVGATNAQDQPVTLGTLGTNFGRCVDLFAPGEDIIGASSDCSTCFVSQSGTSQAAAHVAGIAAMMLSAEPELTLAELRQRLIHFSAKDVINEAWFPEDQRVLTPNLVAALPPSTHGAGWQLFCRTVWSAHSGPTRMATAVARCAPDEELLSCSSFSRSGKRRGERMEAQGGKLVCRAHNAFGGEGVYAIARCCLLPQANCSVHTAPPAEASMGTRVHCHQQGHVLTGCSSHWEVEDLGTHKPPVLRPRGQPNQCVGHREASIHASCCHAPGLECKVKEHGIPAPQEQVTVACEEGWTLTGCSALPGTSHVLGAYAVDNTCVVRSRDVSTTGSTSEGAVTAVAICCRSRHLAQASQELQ

`CC(=O)N[C@H](C(=O)N[C@H](C(=O)N[C@@H](Cc1ccccc1)C(=O)N[C@H](C(=O)N[C@@H](CO)C(=O)N[C@@H](Cc1c[nH]c2ccccc12)C(=O)N[C@@H](CCC(=O)O)C(=O)N[C@@H](CCC(=O)O)C(=O)N[C@@H](Cc1ccc(O)cc1)C(=O)N[C@@H](CC(C)C)C(=O)N[C@@H](CC(=O)O)C(=O)N[C@@H](Cc1c[nH]c2ccccc12)C(=O)N[C@H](C(N)=O)C(C)C)[C@@H](C)O)C(C)C)[C@@H](C)O` showed a pKd [1] of 5.01, an Activity [2] of 56.5% and a pEC50 [3] of 5.22. For the same compound, the pEC50 [4] was under 5.30, the Emax [4] was 116.7 pg/mL and the Activity (HepG2) was “Non-Toxic”.

For `CC(=O)N[C@@H](Cc1cnc[nH]1)C(=O)N[C@H](C(=O)N[C@@H](Cc1ccccc1)C(=O)N[C@@H](CCCCN)C(=O)N[C@@H](CO)C(=O)N[C@@H](Cc1c[nH]c2ccccc12)C(=O)N[C@H]1CCCCNC(=O)C[C@@H](C(=O)N[C@@H](Cc2c[nH]c3ccccc23)C(=O)N[C@H](C(=O)N[C@@H](CCCCN)C(=O)N[C@@H](CCCCN)C(=O)N[C@@H](CCCCN)C(=O)N[C@@H](CCCCN)C(=O)N[C@@H](CCCCN)C(=O)N[C@@H](CCCCN)C(N)=O)C(C)C)NC(=O)[C@H](CC(C)C)NC(=O)[C@H](Cc2ccc(O)cc2)NC(=O)[C@H](CCC(=O)O)NC1=O)C(C)C` (Ac-HVFKSWKEYLDWVKKKKKK-NH2; lactam 7-11), the pKd [1] was 8.22, the pEC50 [3] was 6.76 and the pEC50 [4] was 5.66. For the same compound, the Emax [4] was 1483.2 pg/mL and the Activity (HepG2) was “Non-Toxic”.
